Active and inactive are the calls of the source. The rule behind the calls is not given here.
Legend:
[1] = Drug metabolism in rat liver microsomes assessed as N-demethylated metabolite formation measured after 96 hrs by ESI-HRMS assay; format: ADME, Microsome
Procedure, shortened: (§1)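 Compound at 100 μM final incubated at 37 °C with rat or human liver microsomes (1 mg/mL protein, 10 mM buffer pH 7.4) plus NADPH-generating system (0.6 mM NADPNa4, 6.4 mM glucose-6-phosphate, 2 U/mL G6PDH). After 96 h, ethyl acetate extraction and HPLC-MS/MS (positive ESI, m/z 150–450, collision-induced dissociation) to identify metabolites.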

[2] = system: K562; assay: Induction of mitochondrial dysfunction in human K562 cells assessed as green monomer formation at 1 nM measured after 48 hrs by JC-1 staining based flow cytometry (reference value: 1.3%); format: functional
[3] = system: K562; assay: Anticlonogenic activity against human K562 cells assessed as reduction in total surface area of cell colonies at 0.05 to 10 nM measured after 10 days by MTT reagent based colony formation assay; format: functional; conditions: dose 0.05-10 nM, time 10.0 day
Procedure, shortened: (§2)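 10^3 K562 cells (RPMI 1640, 10% FBS) or imatinib-resistant K562IR cells (RPMI 1640 with 25 mM HEPES, 10% FCS; kept in 1 μM imatinib, washed three times before use) grown 10 days in semisolid methylcellulose medium with 10% FBS, with or without compound. Colonies stained with 1 mg/mL MTT and image-analysed; three independent experiments, mean ± SD, two-way ANOVA with Tukey test.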

[4] = Drug metabolism in rat liver microsomes assessed as hydroxylated metabolite formation measured after 96 hrs by ESI-HRMS assay; format: ADME, Microsome; procedure, shortened: as §1
[5] = system: K562; assay: Anticlonogenic activity against human K562 cells assessed as reduction in number of cell colonies at 0.05 to 10 nM measured after 10 days by MTT reagent based colony formation assay; format: functional; conditions: dose 0.05-10 nM, time 10.0 day; procedure, shortened: as §2
[6] = system: K-562R; assay: Cytotoxicity against human K-562R cells assessed as inhibition of cell growth measured after 72 hrs by CellTiter-Glo reagent based luminescence assay; format: functional
Procedure, shortened: (§3)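 Cells seeded at 3 × 10³/well and grown 24 h. A549, MDA-MB231, K562 and K562R (doxorubicin-resistant) were in RPMI 1640; MiaPaCa2 and HT29 in DMEM (4.5 g/L glucose); all media had 10% FCS and 1% glutamine, at 37 °C and 5% CO₂. Cells got 10 final concentrations by serial dilution, with vehicle controls, for 72 h. CellTiter-Glo luminescence was read after 15 min. Triplicate runs; IC50 from four- or five-parameter logistic fits.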

[7] = system: HT-29; assay: Cytotoxicity against human HT-29 cells assessed as inhibition of cell growth measured after 72 hrs by CellTiter-Glo reagent based luminescence assay; format: functional; conditions: HT-29, 72 h; procedure, shortened: as §3
[8] = system: K562; assay: Induction of mitochondrial dysfunction in human K562 cells assessed as red aggregate formation at 5 nM measured after 48 hrs by JC-1 staining based flow cytometry (reference value: 98.3%); format: functional
[9] = system: MIA PaCa-2; assay: Cytotoxicity against human MIA PaCa-2 cells assessed as inhibition of cell growth measured after 72 hrs by CellTiter-Glo reagent based luminescence assay; format: functional; conditions: MIA PaCa-2, 72 h; procedure, shortened: as §3
[10] = Metabolic stability in rat liver microsomes assessed as half life measured after 96 hrs by HPLC-MS/MS analysis; format: ADME, Microsome
Procedure, shortened: (§4)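 Compound (100 μM final) incubated at 37 °C with rat or human liver microsomes (1 mg/mL protein, pH 7.4) and NADPH-generating system; triplicate aliquots at 0–144 h quenched with isoCA-4 internal standard and ethyl acetate, quantified by HPLC-MS/MS against calibration curves.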

[11] = system: A549; assay: Cytotoxicity against human A549 cells assessed as inhibition of cell growth measured after 72 hrs by CellTiter-Glo reagent based luminescence assay; format: functional; conditions: A549, 72 h; procedure, shortened: as §3
[12] = system: K562; assay: Anticlonogenic activity against human K562 cells assessed as reduction in average size of cell colonies at 0.05 to 10 nM measured after 10 days by MTT reagent based colony formation assay; format: functional; conditions: dose 0.05-10 nM, time 10.0 day; procedure, shortened: as §2
[13] = system: K562; assay: Induction of mitochondrial dysfunction in human K562 cells assessed as red aggregate formation at 0.5 nM measured after 48 hrs by JC-1 staining based flow cytometry (reference value: 98.3%); format: functional
[14] = system: K562; assay: Cytotoxicity against human K562 cells assessed as inhibition of cell growth measured after 72 hrs by CellTiter-Glo reagent based luminescence assay; format: functional; conditions: K562, 72 h; procedure, shortened: as §3
[15] = Inhibition of porcine brain tubulin polymerization incubated for 30 mins followed by cooling on ice for 10 mins and measured by UV spectrometer assay; format: tissue-based, Sus scrofa
Procedure, shortened: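 Porcine brain tubulin (Shelanski isolation) in 0.1 M MES, 1.5 mM GTP, 1 mM EGTA, 1 mM β-ME, 1 mM MgCl2, pH 6.7, diluted to 1.5 mg/mL; ligand or DMSO 30 min at 20 °C, 10 min on ice. Assembly by 450 nm turbidity on 4→37 °C shift, plateau minus baseline vs no-ligand control (100%); IC50 from mono-exponential fit of ligand:tubulin ratio, three independent experiments.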

[16] = Metabolic stability in human liver microsomes assessed as half life measured after 96 hrs by HPLC-MS/MS analysis; format: ADME, Microsome; procedure, shortened: as §4
[17] = system: K-562R; assay: Anticlonogenic activity against imatinib-resistant human K-562R cells assessed as reduction in number of cell colonies at 0.01 to 10 nM measured after 10 days by MTT reagent based colony formation assay; format: functional; conditions: dose 0.01-10 nM, time 10.0 day; procedure, shortened: as §2
[18] = system: MDA-MB-231; assay: Cytotoxicity against human MDA-MB-231 cells assessed as inhibition of cell growth measured after 72 hrs by CellTiter-Glo reagent based luminescence assay; format: functional; conditions: MDA-MB-231, 72 h; procedure, shortened: as §3
[19] = system: K562; assay: Induction of mitochondrial dysfunction in human K562 cells assessed as green monomer formation at 50 nM measured after 48 hrs by JC-1 staining based flow cytometry (reference value: 1.3%); format: functional
[20] = system: K562; assay: Induction of mitochondrial dysfunction in human K562 cells assessed as green monomer formation at 10 nM measured after 48 hrs by JC-1 staining based flow cytometry (reference value: 1.3%); format: functional
[21] = system: K562; assay: Induction of mitochondrial dysfunction in human K562 cells assessed as green monomer formation at 0.5 nM measured after 48 hrs by JC-1 staining based flow cytometry (reference value: 1.3%); format: functional
[22] = system: U-87 MG; assay: Cytotoxicity against human U-87 MG cells assessed as inhibition of cell growth measured after 72 hrs by CellTiter-Glo reagent based luminescence assay; format: functional, U-87MG ATCC
Procedure, shortened: (§5)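 Cells (HCT-116 in McCoy's 5A; U87-MG in DMEM 4.5 g/L glucose; all with 10% serum, 1% glutamine, 37 °C, 5% CO2) seeded at 3 × 10³/well, treated after 24 h with 10 final concentrations by serial dilution; vehicle controls. After 72 h, CellTiter-Glo luminescence; IC50 from four- or five-parameter logistic fit, triplicate, mean of three experiments.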

[23] = system: HT-1080; assay: Cytotoxicity against human HT-1080 cells assessed as inhibition of cell growth measured after 72 hrs by CellTiter-Glo reagent based luminescence assay; format: functional; conditions: HT-1080, 72 h
[24] = system: K562; assay: Induction of mitochondrial dysfunction in human K562 cells assessed as red aggregate formation at 1 nM measured after 48 hrs by JC-1 staining based flow cytometry (reference value: 98.3%); format: functional
[25] = system: K562; assay: Induction of mitochondrial dysfunction in human K562 cells assessed as red aggregate formation at 50 nM measured after 48 hrs by JC-1 staining based flow cytometry (reference value: 98.3%); format: functional
[26] = system: K-562R; assay: Anticlonogenic activity against imatinib-resistant human K-562R cells assessed as reduction of total surface of cell colonies at 0.01 to 10 nM measured after 10 days by MTT reagent based colony formation assay; format: functional; conditions: dose 0.01-10 nM, time 10.0 day; procedure, shortened: as §2
[27] = system: K562; assay: Induction of mitochondrial dysfunction in human K562 cells assessed as red aggregate formation at 10 nM measured after 48 hrs by JC-1 staining based flow cytometry (reference value: 98.3%); format: functional
[28] = system: K-562R; assay: Anticlonogenic activity against imatinib-resistant human K-562R cells assessed as reduction of average size of cell colonies at 0.01 to 10 nM measured after 10 days by MTT reagent based colony formation assay; format: functional; conditions: dose 0.01-10 nM, time 10.0 day; procedure, shortened: as §2
[29] = system: K562; assay: Cell cycle arrest in human K562 cells assessed as accumulation of cells in G2/M phase at 0.5 nM measured after 24 hrs by PI staining based flowcytometry; format: functional
Procedure, shortened: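 Exponentially growing K562 cells exposed to compound (0.5 and 1 nM) or DMSO alone for 24 h. DNA content stained with propidium iodide and cell-cycle distribution read by flow cytometry.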

[30] = Drug metabolism in human liver microsomes assessed as hydroxylated metabolite formation measured after 96 hrs by ESI-HRMS assay; format: ADME, Microsome; procedure, shortened: as §1
[31] = Drug metabolism in human liver microsomes assessed as N-demethylated metabolite formation measured after 96 hrs by ESI-HRMS assay; format: ADME, Microsome; procedure, shortened: as §1
[32] = system: HCT-116; assay: Cytotoxicity against human HCT-116 cells assessed as inhibition of cell growth measured after 72 hrs by CellTiter-Glo reagent based luminescence assay; format: functional; conditions: HCT-116, 72 h; procedure, shortened: as §5
[33] = system: K562; assay: Induction of mitochondrial dysfunction in human K562 cells assessed as green monomer formation at 5 nM measured after 48 hrs by JC-1 staining based flow cytometry (reference value: 1.3%); format: functional

Compound: CCn1c(CO)cc2cc(N(C)c3nc(C)nc4ccccc34)ccc21
- Drug metabolism [1]: Metabolite_Detected
- Activity [2]: 22.3%
- Activity [3]: Active
- Drug metabolism [4]: Metabolite_Detected
- Activity [5]: Active
- IC50 [6]: 0.1 nM
- IC50 [7]: 0.84 nM
- Activity [8]: 75.8%
- IC50 [9]: 0.09 nM
- half-life [10]: 140 h
- IC50 [11]: 0.7 nM
- Activity [12]: Active
- Activity [13]: 77.6%
- IC50 [14]: 0.26 nM
- IC50 [15]: 1900 nM
- half-life [16]: 145 h
- Activity [17]: Active
- IC50 [18]: 0.25 nM
- Activity [19]: 39.2%
- Activity [20]: 31.2%
- Activity [21]: 21.3%
- IC50 [22]: 0.51 nM
- IC50 [23]: 0.08 nM
- Activity [24]: 76.9%
- Activity [25]: 60%
- Activity [26]: Active
- Activity [27]: 68.1%
- Activity [28]: Active
- Activity [29]: Active
- Drug metabolism [30]: Metabolite_Detected
- Drug metabolism [31]: Metabolite_Detected
- IC50 [32]: 0.08 nM
- Activity [33]: 23.1%
